pIC50: −log10 of the molar value.
These compounds were tested on E. coli BW25113 ΔtolC growth inhibition, OD615 (assay: growth inhibitors of E. coli tolC mutant, dose response, strain BW25113 ΔtolC::kan (AID 617)).
Summary of the method: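 Test system: E. coli BW25113 ΔtolC::kan bacteria | Amount: 1:1000 diluted subculture inoculum | Medium: LB plus kanamycin | Timing: 20 h exposure at 37 °C | Signal: Absorbance at 615 nm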
`Clc1ccc(Cl)c(-c2nn3c(COc4ccccc4)nnc3s2)c1` gave a pIC50 of 6.11.
With `CCCCCCn1c2c(c(=N)c3c1CCC3)CCC2` the pIC50 was 4.99.
`c1ccc(-c2nc(CSc3nnc(-c4cccs4)o3)cs2)cc1` showed a pIC50 of 5.00.
`O=C(CCCOc1ccc(Cl)cc1Cl)N1CCN(c2ccccn2)CC1` gave a pIC50 of 5.22.
With `CCOC(=O)c1cn(CC)c2cc(N3CCOCC3)c(F)cc2c1=O` the pIC50 was 6.11.
With `CCOC(=O)Cc1ccc(NS(=O)(=O)c2ccc(SC)cc2)cc1` the pIC50 was 4.83.
`Cc1nn(Cc2ccc(C(=O)N3c4ccc(F)cc4CCC3C)o2)c(C)c1Br` (stereo unspecified) gave a pIC50 of 5.01.
In the case of `Cc1ccc2[nH]c(=O)c(CN(Cc3ccc4c(c3)OCO4)Cc3nnnn3C3CCCC3)cc2c1`, the pIC50 was 4.37.
In the case of `Clc1ccc(C(c2nnnn2C2CCCCC2)N(Cc2cccnc2)Cc2ccco2)cc1` (stereo unspecified), the pIC50 was 4.83.
For `O=C(Nc1nnc(-c2ccc3c(c2)OCCO3)o1)c1ccc(Cc2ccccc2)cc1`, the pIC50 was 5.49.
In the case of `O=C(Nc1nc2n(n1)C(c1ccc(Cl)cc1)CC(c1ccc(Cl)cc1)N2)c1ccco1` (stereo unspecified), the pIC50 was 5.33.
`CCc1cc(/C(Cc2ccc3ccccc3n2)=N\O)c(O)cc1O` gave a pIC50 of 5.08.
For `O=C1c2ccccc2C(O)(Cc2ccccc2)N1C1CCCCC1` (stereo unspecified), the pIC50 was 4.94.
`Cc1c(C(=O)OCCOc2ccccc2)[nH]c2c1C(=O)CCC2` showed a pIC50 of 5.41.
Work on `CCCCn1c(O)c(C(CC)=NCCc2ccccc2)c(=O)[nH]c1=O` yielded a pIC50 of 4.86.
For `Cc1cccc(-c2noc(CN(C(=O)c3ccc(Br)o3)C(C)C)n2)c1`, the pIC50 was 4.93.
Compound `COc1cc(NS(=O)(=O)c2ccc(Br)cc2)c(OC)cc1NC(=O)c1ccco1` has a pIC50 of 4.60.
With `Cc1ccc(C)c(N2CCN(C(=O)c3ccc(NS(=O)(=O)c4c(C)noc4C)cc3)CC2)c1` the pIC50 was 4.87.
Work on `CC1CCN(C(=O)c2ccc(COc3ccccc3Cl)o2)CC1` yielded a pIC50 of 4.95.
`Cc1ccc(Cl)cc1N1CCN(Cc2nnnn2Cc2ccco2)CC1` gave a pIC50 of 4.75.
With `O=S(=O)(N1CCCCC1)n1c(Cc2ccccc2)nc2ccccc21` the pIC50 was 5.16.
Work on `CCOC(=O)C1CCN(C(=O)c2oc3ccc(S(=O)(=O)N4CCCCCC4)cc3c2C)CC1` yielded a pIC50 of 4.67.
`N=c1n(Cc2ccccc2)c2ccccc2n1CC(O)COc1ccccc1` (stereo unspecified) showed a pIC50 of 4.67.
In the case of `O=C(O)CCC(=O)N1CCc2cc(S(=O)(=O)N3CCC(Cc4ccccc4)CC3)ccc21`, the pIC50 was 5.97.
With `CCOC(=O)C1Cn2c(nc3c(c2=O)C(C)(CC)Cc2ccccc2-3)S1` (stereo unspecified) the pIC50 was 4.62.
In the case of `CC(C)c1ccc(Nc2nc(NCc3ccco3)nc(N3CCOCC3)n2)cc1`, the pIC50 was 4.76.
Work on `O=S(=O)(Nc1ccc(S(=O)(=O)N2CCCCC2)cc1)c1ccc(Br)s1` yielded a pIC50 of 5.36.
Work on `N#Cc1nc(COc2ccc(Br)cc2)oc1NCCCn1ccnc1` yielded a pIC50 of 4.63.
Compound `CCOC(=O)c1cccc2c1-c1ccccc1/C2=N/O` has a pIC50 of 4.01.
In the case of `O=C(CSc1nnc(Cc2ccccc2)n1Cc1ccco1)NC12CC3CC(CC(C3)C1)C2`, the pIC50 was 4.21.
In the case of `C=C(C)COc1ccc(-c2[nH]ncc2Oc2ccccc2OC)c(O)c1`, the pIC50 was 5.24.
`O=C1CN(C(=O)c2ccc(Br)o2)C(c2ccccc2)c2cc(Cl)ccc2N1` (stereo unspecified) was tested, and the pIC50 was 4.81.
In the case of `COc1cccc(NC(=O)Nc2nnc(N3CCCCC3C)s2)c1` (stereo unspecified), the pIC50 was 5.07.
`CCC(Oc1ccccc1)C(=O)Nc1ccc(-c2nnc(-c3ccco3)o2)cc1` (stereo unspecified) was tested, and the pIC50 was 4.74.
With `c1ccc(CCN2CCN(c3ncnc4c3cnn4-c3ccccc3)CC2)cc1` the pIC50 was 4.97.
`CCn1c(=O)c2cc(C(=O)N3CCN(C(=O)c4ccco4)CC3)sc2c2ccccc21` showed a pIC50 of 5.20.
In the case of `O=C(c1cccc(COc2ccc(Cl)cc2Cl)c1)N1CCN(c2ccccn2)CC1`, the pIC50 was 5.42.
`O=C(NCc1ccco1)c1cnn2c1NC(c1ccc(Br)cc1)CC2C(F)(F)F` (stereo unspecified) was tested, and the pIC50 was 4.89.
`CCOC(=O)c1c(NC(=O)CSc2nnc(C)c(=O)[nH]2)sc2c1CCC2` showed a pIC50 of 4.97.
With `COc1ccc(C/C(O)=C(\C#N)c2nc3ccccc3s2)cc1` the pIC50 was 5.29.
`CC(C)N(Cc1nc(-c2ccc(Cl)cc2)no1)C(=O)CCC1CCCC1` showed a pIC50 of 4.81.
Compound `CSc1ncc(Cl)c(C(=O)C(C#N)c2nc3c(C)cc(C)cc3c(=O)[nH]2)n1` (stereo unspecified) has a pIC50 of 5.48.
In the case of `COc1ccc(-c2cnc(SCC(=O)Nc3cc(C)on3)n2Cc2ccco2)cc1`, the pIC50 was 4.45.
Compound `CC1CCCC(C)N1C(=O)CN1CCN(c2nc(-c3ccc(F)cc3)cs2)CC1` (stereo unspecified) has a pIC50 of 4.92.
For `O=S(=O)(Nc1cccc2ncccc12)c1cccs1`, the pIC50 was 5.28.
In the case of `O=C(CC1CCCCC1)c1c(O)c2ccccc2oc1=O`, the pIC50 was 5.76.
Compound `CC(=Nc1ccc(O)cc1)c1sc2ccccc2c1O` has a pIC50 of 6.05.
`CCCn1c(=O)c(C(=O)Nc2nnc(C)s2)c(O)c2ccccc21` gave a pIC50 of 4.92.
For `CNc1ccc(C(O)(C(F)(F)F)C(F)(F)F)cc1C(O)(C(F)(F)F)C(F)(F)F`, the pIC50 was 5.16.
Compound `O=C(NC1CCCCC1)c1nc2c(nnn2Cc2ccccc2Cl)c(=O)[nH]1` has a pIC50 of 5.21.
Work on `CCSc1oc(-c2ccccc2)nc1S(=O)(=O)c1ccccc1` yielded a pIC50 of 4.96.
For `CCc1cc2cc(C(=O)N3CCN(Cc4ccccc4)CC3)sc2s1`, the pIC50 was 4.99.
Work on `CCCCC(=O)c1c(O)c2ccccc2oc1=O` yielded a pIC50 of 5.13.
`CC(C)(C)c1ccc(C(=O)CCCSC2=C(C#N)C(c3ccco3)C3=C(CCCC3=O)N2)cc1` (stereo unspecified) gave a pIC50 of 5.75.
In the case of `CN(C)C1(c2nnnn2CCOC(=O)Nc2ccc(Cl)cc2)CCCCC1`, the pIC50 was 5.08.
With `Cc1oc2c(CN3CCOCC3)c(O)ccc2c(=O)c1-c1ccc(Br)cc1` the pIC50 was 5.55.
